The structures appear in SMILES notation. In brackets after ≈: the same amount, converted by molar mass.

For this test, the system named is Mycolicibacterium smegmatis. Description: Antimycobacterial activity against Mycobacterium smegmatis after 24 hrs by microplate alamar blue assay. Type of test: functional. The essentials: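 Alamar blue viability read-out in 96-well microplates, following an earlier described method; test materials dissolved in DMSO at an initial 0.4 mg/mL; kanamycin positive control at 0.1 mg/mL; M. smegmatis strain preincubated 48 h before incubation with test materials.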
For orientation: MIC means the smallest concentration in the dilution series that meets the test's criterion for growth inhibition. A high value points to a need for much substance. Molecule `CC(=O)O[C@@]12[C@H](O)[C@@H](C)[C@@]3(O)[C@@H](C=C(CO)C[C@]4(O)C(=O)C(C)=C[C@@H]34)[C@@H]1C2(C)C` showed a minimum inhibitory concentration (MIC) of over 400 µg/mL.

With `CC1=C2C(=C[C@H]3[C@]4(C)CCCC(C)(C)[C@H]4CC[C@]34O[C@H]24)OC1=O`, the minimal inhibitory concentration (MIC) is over 400 µg/mL.

For `CC1(C)CCC[C@]2(C)[C@@H]1CC[C@@]13O[C@@H]1C1=C(CO)C(=O)OC1=C[C@@H]23`, inhibition of growth (MIC) required 100 µg/mL (≈ 303 µM).

The molecule `CC1(C)CCC[C@]2(C)[C@@H]1CC[C@@]13O[C@@H]1C1=C(CO)C(=O)O[C@]14O[C@@H]4[C@@H]23` displayed an MIC of 1.5 µg/mL (≈ 4.33 µM).

With `CC1=C2[C@@H](O)[C@@]3(O)CC[C@@H]4C(C)(C)CCC[C@@]4(C)[C@@H]3[C@@H](O)[C@H]2OC1=O`, the minimal inhibitory concentration (MIC) was over 400 µg/mL.

`CC(=O)O[C@@]12C[C@@H](C)[C@@]3(O)[C@@H](C=C(CO[C@@H]4O[C@H](CO)[C@@H](O)[C@H](OC(=O)c5cc(O)c(O)c(O)c5)[C@H]4O)C[C@]4(O)C(=O)C(C)=C[C@@H]34)[C@@H]1C2(C)C` had an MIC of over 400 µg/mL.

Molecule `CC(=O)O[C@@]12C[C@](C)(O)[C@H]3[C@@H](C=C(CO)C[C@]4(O)C(=O)C(C)=C[C@@H]34)[C@@H]1C2(C)C` came in with a minimal inhibitory concentration (MIC) of over 400 µg/mL.

`CC1=C2[C@@H](OC1=O)C(=O)[C@H]1[C@]3(C)CCCC(C)(C)[C@H]3CC[C@@]1(O)[C@H]2O` returned a minimum inhibitory concentration (MIC) of 300 µg/mL (≈ 861 µM).

For `CC1(C)C(=O)CC[C@]2(C)[C@@H]1C[C@H](O)C1=CC3=C(CO)C(=O)O[C@@H]3[C@@H](O)[C@H]12`, the minimal inhibitory concentration (MIC) was over 400 µg/mL.

In turn, `CC(=O)O[C@@]12C[C@@H](C)[C@@]3(O)[C@@H](C=C(CO[C@@H]4O[C@H](CO)[C@@H](OC(=O)c5cc(O)c(O)c(O)c5)[C@H](O)[C@H]4O)C[C@]4(O)C(=O)C(C)=C[C@@H]34)[C@@H]1C2(C)C` returned an MIC of over 400 µg/mL.

`CC1=C2C=C3[C@@H](O)C[C@@H]4C(C)(C)CCC[C@@]4(C)[C@@H]3[C@@H](O)[C@@]2(O)OC1=O` registered a minimum inhibitory concentration (MIC) of 400 µg/mL (≈ 1150 µM).

In turn, `CC1(C)CCC[C@]2(C)[C@@H]1CCC1=CC3=C(CO)C(=O)O[C@]3(O)[C@H](O)[C@H]12` registered an MIC of 200 µg/mL (≈ 574 µM).

The molecule `CC(=O)O[C@@]12C[C@@H](C)[C@@]3(O)[C@@H](C=C(C=O)C[C@]4(O)C(=O)C(C)=C[C@@H]34)[C@@H]1C2(C)C` came in with an MIC of over 400 µg/mL.

`CC1=C[C@H]2[C@@]3(O)[C@H](C)CC(=O)[C@@H](C(C)C)[C@@H]3C=C(CO)C[C@]2(O)C1=O` displayed a minimum inhibitory concentration (MIC) of over 400 µg/mL.

The molecule `CC1(C)CCC[C@]2(C)[C@@H]1CC[C@]1(O)[C@H](O)C3=C(CO)C(=O)OC3=C[C@@H]21` returned an MIC of over 400 µg/mL.

As for `CC1(C)CCC[C@]2(C)[C@@H]1C[C@H](O)C1=CC3=C(CO)C(=O)O[C@]3(O)[C@H](O)[C@H]12`, the MIC was over 400 µg/mL.

In the case of `CC(=O)O[C@@]12C[C@@H](C)[C@@]3(O)[C@@H](C=C(C(=O)O)C[C@]4(O)C(=O)C(C)=C[C@@H]34)[C@@H]1C2(C)C`, the MIC is over 400 µg/mL.

Turning to `CC1(C)C(=O)CC[C@]2(C)[C@@H]1CCC1=CC3=C(CO)C(=O)O[C@@H]3[C@@H](O)[C@H]12`, the MIC is over 400 µg/mL.

Turning to `CC(=O)O[C@@]12C[C@@H](C)[C@@]3(O)[C@@H](C=C(CO[C@@H]4O[C@H](CO)[C@@H](O)[C@H](O)[C@H]4O)C[C@]4(O)C(=O)C(C)=C[C@@H]34)[C@@H]1C2(C)C` [FISCHEROSIDES A], the MIC is over 400 µg/mL.

`NC[C@H]1O[C@H](O[C@H]2[C@H](O)[C@@H](O[C@H]3O[C@H](CO)[C@@H](O)[C@H](N)[C@H]3O)[C@H](N)C[C@@H]2N)[C@H](O)[C@@H](O)[C@@H]1O` [KANAMYCIN] displayed an MIC of 10 µg/mL (≈ 20.6 µM).

In turn, `CC(=O)O[C@@]12C[C@@H](C)[C@@]3(O)[C@@H](C=C(CO)C[C@]4(O)C(=O)C(C)=C[C@@H]34)[C@@H]1C2(C)C` [PROSTRATIN] gave an MIC of over 400 µg/mL.

The record behind these values is ChEMBL document CHEMBL4118025, “ent-Abietane and Tigliane Diterpenoids from the Roots of Euphorbia fischeriana and Their Inhibitory Effects against Mycobacterium smegmatis” (2017).
